Results collected from several papers.
Target: Activin receptor type-1-like (ACVRL1, Homo sapiens, UniProt P37023)

With `O=C(c1ccc(Nc2ncc(Cl)c(-c3cc4ccccc4s3)n2)cc1)N1CCC(N2CCCC2)CC1` the remaining binding was 100% (binding, competition with immobilised ligand; 1 µM).
With `CCc1ccccc1C(=O)Nc1n[nH]c2c(C)c(F)c(C3C(C#N)=C(C)N(C)C(C)=C3C#N)cc12` the remaining binding was 75% (binding, competition with immobilised ligand; 1 µM).
With `CN(C)c1nccc(-c2cnn3ncccc23)n1` the remaining binding was 100% (binding; 1 µM).
`CC(=O)N1CCC(c2ccc(C(=O)NC3=NCCN3)cc2C(F)(F)F)CC1` gave a remaining binding of 100% (binding, competition with immobilised ligand; 1 µM).
The remaining binding of `Nc1ncc2c(n1)-c1c([nH]c3ccc(C#CC4CC4)cc13)CCCC2` is reported as 100% (binding, competition with immobilised ligand; 1 µM).
With `CC1=C(C#N)C(c2ccc3c(c2)c(NC(=O)c2ccccc2C)nn3C)C(C#N)=C(C)N1` the remaining binding was 97% (binding, competition with immobilised ligand; 1 µM).
`c1cncc(-c2cccc(Nc3nccc(NC4CCCCC4)n3)c2)c1` has a remaining binding of 52% (binding, competition with immobilised ligand; 10 µM).
`C[C@@H]1CCN(c2nccc(-c3cnn4ncccc34)n2)C1` has a remaining binding of 100% (binding; 1 µM).
The remaining binding of `O=C(c1ccc(Nc2ncc(Cl)c(-c3ccc(Cl)s3)n2)cc1)N1CCC(N2CCCC2)CC1` is reported as 100% (binding, competition with immobilised ligand; 1 µM).
For `N[C@H]1CCN(c2nccc(-c3cnn4ncccc34)n2)C1`, the remaining binding was 97% (binding; 1 µM).
The remaining binding of `NS(=O)(=O)c1cc(NC(=O)C2(c3ccccc3Cl)CC2)ccc1Oc1cccc(Cl)c1` is reported as 45% (binding, competition with immobilised ligand; 1 µM).
The remaining binding of `COc1ncc2cc3ccccc3nc2c1C#N` is reported as 93% (binding, competition with immobilised ligand; 5 µM).
With `FC(F)(F)Oc1cccc(-c2cnc3ccc(-c4ccncc4)nn23)c1` the remaining binding was 85% (cell-free assay, competition with immobilised ligand; 5 µM).
For `CC1CCCN1c1nccc(-c2cnn3ncccc23)n1` (stereo not shown), the remaining binding was 89% (binding; 1 µM).
For `CC1=C(C#N)[C@@H](c2ccc3[nH]nc(C)c3c2)C(C#N)=C(c2ccc(Cl)cc2)N1`, the remaining binding was 79% (binding, competition with immobilised ligand; 1 µM).
For `CNC(=O)[C@@H]1CC[C@@H](n2c(-c3ccc4cnccc4c3)nc3ccc(C(=O)NCc4cccc(C(N)=O)c4)cc32)C1`, the remaining binding was 68% (binding, competition with immobilised ligand; 1 µM).
`c1cnn2ncc(-c3ccnc(N4CCC45COC5)n3)c2c1` has a remaining binding of 100% (binding; 1 µM).
The remaining binding of `O=C(c1ccc(Nc2nccc(-c3cc4ccccc4s3)n2)cc1)N1CCC(N2CCCC2)CC1` is reported as 100% (binding, competition with immobilised ligand; 1 µM).
For `COc1ccnn2ncc(-c3ccnc(N(C)C)n3)c12`, the remaining binding was 100% (binding; 1 µM).
The remaining binding of `O=C(Nc1c[nH]nc1C(=O)NC1CCNCC1)c1cc(F)cc(F)c1` is reported as 94% (binding, competition with immobilised ligand; 1 µM).
For `CN(c1nccc(-c2cnn3ncccc23)n1)C1CC1`, the remaining binding was 76% (binding; 1 µM).
`CN(C)CC#Cc1ccc(OCCCc2sc(N3CCc4cccc(C(=O)Nc5nc6ccccc6s5)c4C3)nc2C(=O)O)c(F)c1` gave a remaining binding of 82% (binding, competition with immobilised ligand; 1 µM).
